According to ChEMBL document CHEMBL3352283, “Benzodioxane-benzamides as new bacterial cell division inhibitors” (Eur J Med Chem, 2015):
In brackets after ≈: the same amount, converted by molar mass. Activity calls are given as the source filed them. The rule behind the calls is not given here.

Legend:
Staphylococcus aureus [1] = assay: Antibiotic activity against Staphylococcus aureus assessed as growth inhibition after 2 days by optical microscopy; format: functional; conditions: 48 h
MRC5 = assay: (§1) Cytotoxicity against human MRC5 cells assessed as reduction in cell viability after 24 hrs by MTT assay; format: cell-based; conditions: mrc5, 24 h
In short: (§2)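 Vero or MRC-5 cells kept in DMEM with 10% heat-inactivated calf serum, 37 °C, 5% CO₂; compound-treated cells given MTT for 3 h at 37 °C, then DMSO 10 min, absorbance at 570 nm; cytotoxicity % = 100 − (sample OD/untreated OD) × 100; TD50/TD90 = dose cutting viability 50% or 90%.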

[2] = as §1; format: cell-based; conditions: MRC5 cells, read-out: TD50; in short: as §2
Escherichia coli = assay: Antibiotic activity against Escherichia coli DH5alpha assessed as growth inhibition after 2 days by optical microscopy; format: functional; conditions: DH5[alpha], 48 h
Vero = assay: (§3) Cytotoxicity against african green monkey Vero cells assessed as reduction in cell viability after 24 hrs by MTT assay; format: cell-based; conditions: chlorocebus sabaeus, vero, 24 h; in short: as §2
[3] = as §3; format: cell-based; conditions: chlorocebus sabaeus, Vero cells; read-out: TD50; in short: as §2
[4] = Therapeutic index, ratio of TD90 for human MRC5 cells to MBC for Staphylococcus aureus; format: cell-based; conditions: read-out: TI
In short: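 Therapeutic index calculated as MRC-5 TD90 (MTT assay) divided by MBC measured after washout regrowth test.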

Staphylococcus aureus [5] = assay: Antibiotic activity against Staphylococcus aureus assessed as growth inhibition after compound washout by optical microscopy; format: functional
Staphylococcus aureus [6] = assay: Antibiotic activity against Staphylococcus aureus assessed as ballooning of cocci at 1 to 4 times MIC concentration by phase-contrast microscopy; format: functional, organism-based

SMILES	MIC (Staphylococcus aureus [1])	TD90 (MRC5)	CC50 at 24 h [2]	MIC (Escherichia coli)	TD90 (Vero)	CC50 at 24 h [3]	selectivity ratio [4]	MBC (Staphylococcus aureus [5])	Activity (Staphylococcus aureus [6])
CCCCCCCCCOc1ccc(F)c(C(=O)NCCN)c1F	10 µg/mL (≈ 29.2 µM)	80 µg/mL	35 µg/mL (≈ 102 µM)	20 µg/mL (≈ 58.4 µM)	120 µg/mL	60 µg/mL (≈ 175 µM)			
NC(=O)c1c(F)ccc(OC[C@@H]2COc3ccc(Cl)cc3O2)c1F	0.25 µg/mL (≈ 0.703 µM)	> 800 µg/mL	600 µg/mL (≈ 1690 µM)	> 100 µg/mL	> 200 µg/mL	> 200 µg/mL	> 1600	0.5 µg/mL (≈ 1.41 µM)	
NC(=O)c1c(F)ccc(OCC2COc3ccc(Cl)cc3O2)c1F (racemic)	0.5 µg/mL (≈ 1.41 µM)	> 800 µg/mL	500 µg/mL (≈ 1410 µM)	> 100 µg/mL	> 800 µg/mL	450 µg/mL (≈ 1270 µM)	> 1600	0.5 µg/mL (≈ 1.41 µM)	Active
NC(=O)c1c(F)ccc(OC[C@H]2COc3ccc(Cl)cc3O2)c1F	1 µg/mL (≈ 2.81 µM)	> 800 µg/mL	400 µg/mL (≈ 1120 µM)	> 100 µg/mL	> 200 µg/mL	> 200 µg/mL	> 320	2.5 µg/mL (≈ 7.03 µM)	
CCCCCCCCCOc1ccc(F)c(C2=NCCO2)c1F	> 100 µg/mL			> 100 µg/mL					
CCCCCCCCCOc1ccc(F)c(C(N)=O)c1F	0.1 µg/mL (≈ 0.334 µM)	> 200 µg/mL	100 µg/mL (≈ 334 µM)	> 100 µg/mL	> 200 µg/mL	90 µg/mL (≈ 301 µM)	> 800	0.25 µg/mL (≈ 0.835 µM)	
NCC(O)COCCCCOc1ccc(F)c(C(N)=O)c1F (racemic)	> 100 µg/mL			> 100 µg/mL					
NCCNC(=O)c1c(F)ccc(OCC2COc3ccccc3O2)c1F (stereo not given)	20 µg/mL (≈ 54.9 µM)			> 100 µg/mL				40 µg/mL (≈ 110 µM)	
NC(=O)c1c(F)ccc(OCC2COc3ccccc3O2)c1F (racemic)	5 µg/mL (≈ 15.6 µM)			> 100 µg/mL				80 µg/mL (≈ 249 µM)	
CCCCCCCCCOc1ccc(F)c(C(=O)NCCNC(=O)c2c(F)ccc(OCCCCCCCCC)c2F)c1F	> 100 µg/mL			> 100 µg/mL					
CCCCCCCCCOc1ccc(F)c(C#N)c1F	> 100 µg/mL			> 100 µg/mL					
NC(=O)c1c(F)ccc(OCCCCOCC(O)CO)c1F (stereo not given)	> 100 µg/mL			> 100 µg/mL					
CCCCCCCCCOc1ccc(F)c(C(=O)NCCO)c1F	> 100 µg/mL			> 100 µg/mL					
NC(=O)c1c(F)ccc(OCC2COc3cc(Cl)ccc3O2)c1F (racemic)	1 µg/mL (≈ 2.81 µM)	800 µg/mL	650 µg/mL (≈ 1830 µM)	> 100 µg/mL	800 µg/mL	550 µg/mL (≈ 1550 µM)	320	2.5 µg/mL (≈ 7.03 µM)	
